Assays:
PC-3 [1] = assay: Inhibition of human prostate cancer cell line PC-3 growth; type: functional, cell-based
MDA-MB-231 [2] = assay: Inhibition of human breast cancer cell line MDA-MB-231 growth; type: functional, cell-based
SK-OV-3 = assay: Compound was evaluated for cytotoxic activity against human ovarian cancer cell line SK-OV-3; type: functional, cell-based
Summary of the method: (§1)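 SK-OV-3, Mes-SA and multidrug-resistant Mes-SA/Dx5 cultured in McCoy's 5A with 1 mM aminoguanidine, penicillin/streptomycin and 10% FBS.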

MDA-MB-231 [3] = assay: Compound was evaluated for cytotoxic activity against human breast cancer cell line MDA-MB-231; type: functional, cell-based
Summary of the method: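 MDA-MB-231 grown in medium with 1 mM aminoguanidine, 50 U/mL penicillin, 50 µg/mL streptomycin, 10% FBS and 2 mM L-glutamine. Drug added 24 h after plating, cells grown a further 72 h. Cell number by MTS; IC50 (µM), some values as mean ± error (n).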

A-375 = assay: Compound was evaluated for cytotoxic activity against human melanoma cell line A375; type: functional, cell-based
Summary of the method: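 A375 melanoma medium contained 1 mM aminoguanidine, penicillin/streptomycin, 10% FBS, 1 mM sodium pyruvate and 2 mM L-glutamine.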

PC-3 [4] = assay: Compound was evaluated for cytotoxic activity against human prostate cancer cell line PC-3; type: functional, cell-based
SK-MEL-5 = assay: Compound was evaluated for cytotoxic activity against human melanoma cell line SK-Mel-5; type: functional, cell-based
Summary of the method: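 SK-Mel-5 maintained in EMEM supplemented with 1 mM aminoguanidine, 50 U/mL penicillin, 50 µg/mL streptomycin and 10% FBS.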

T47D = assay: Compound was evaluated for cytotoxic activity against the following human cancer cell Breast cancer cell line T47 D; type: functional, cell-based
Summary of the method: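 T47.D in RPMI 1640 with 1 mM aminoguanidine, penicillin/streptomycin, 10% FBS, 1 mM sodium pyruvate, 2 mM L-glutamine and 0.4% insulin.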

[5] = test system: Mes-SA/Dx5 (Homo sapiens); assay: Compound was evaluated for cytotoxic activity against the following human cancer cell MDR Uterine cancer cell line Mes-SA/Dx5
Nucleic Acid [6] = assay: ability to interact with DNA was assessed by a DNA/ethidium bromide dye displacement assay, expressed as DC50 for polydAdT; type: nucleic-acid assay
Summary of the method: (§2)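 Ethidium displacement run by an adapted literature method: 2.5 µM polydAdT with 1.5 µM ethidium bromide in 3.75 mM Tris/NaCl, pH 8.0. Compound added to the DNA–dye complex; DC50 reported.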

MES-SA = assay: Compound was evaluated for cytotoxic activity against the following human cancer cell Uterine cancer cell line Mes-SA; type: functional, cell-based; summary of the method: as §1
Nucleic Acid [7] = assay: Ability to interact with DNA was assessed by a DNA/ethidium bromide dye displacement assay, expressed as DC50 for polydAdT; type: nucleic-acid assay; summary of the method: as §2

IC50 (PC-3 [1])	IC50 (MDA-MB-231 [2])	SMILES	further results
56 µM	70 µM	c1cc2c(cc1CNCCCCNCc1ccc3c(c1)OCO3)OCO2	
3.2 µM	2.8 µM	COc1ccc(CNCCCCNCc2ccc(OC)c3ccccc23)c2ccccc12	
20 µM	65 µM	Clc1ccc(CNCCCCNCc2ccc(Cl)c(Cl)c2)cc1Cl	
22 µM	84 µM	N#Cc1ccc(CNCCCCNCc2ccc(C#N)cc2)cc1	
6 µM	21 µM	COc1ccc(CNCCCCNCc2ccc(OC)cc2)cc1	
15 µM	19 µM	[N-]=[N+]=Nc1cccc(CNCCCCNCc2cccc(N=[N+]=[N-])c2)c1	
50 µM	201 µM	NCCCCNCc1ccc([N+](=O)[O-])cc1	
		c1ccc(-c2ccc(CNCCCCNCc3ccc(-c4ccccc4)cc3)cc2)cc1	IC50 (SK-OV-3): 0.74 µM; IC50 (MDA-MB-231 [3]): 1.92 µM; IC50 (A-375): 0.59 µM; IC50 (PC-3 [4]): 0.77 µM
20 µM	19 µM	c1cc(CNCc2cccc3ccccc23)cc(CNCc2cccc3ccccc23)c1	
0.48 µM	1.3 µM	c1ccc(-c2ccc(CNCCCCCNCc3ccc(-c4ccccc4)cc3)cc2)cc1	
		c1ccc(N(c2ccccc2)c2ccc(CNCCCCNCc3ccc(N(c4ccccc4)c4ccccc4)cc3)cc2)cc1	IC50 (SK-OV-3): 0.68 µM; IC50 (SK-MEL-5): 0.94 µM; IC50 (MDA-MB-231 [3]): 0.62 µM; IC50 (T47D): 0.65 µM; IC50 (A-375): 0.4 µM; IC50 [5]: 0.61 µM; IC50 (PC-3 [4]): 0.6 µM; DC50 (Nucleic Acid [6]): 9.4 µM; IC50 (MES-SA): 0.64 µM
6.5 µM	8.3 µM	c1ccc2c(CNCCCCCNCc3cccc4ccccc34)cccc2c1	
98 µM	146 µM	Nc1ccccc1CNCCCCNCc1ccccc1N	
		Cn1cc(NC(=O)c2cc(NC(=O)c3cc(NC=O)cn3C)cn2C)cc1C(=O)NCCC(=N)N [STALLIMYCIN]	DC50 (Nucleic Acid [6]): 44 µM
23 µM	62 µM	O=[N+]([O-])c1ccccc1CNCCCCNCc1ccccc1[N+](=O)[O-]	
143 µM	205 µM	O=[N+]([O-])c1ccc(CNCCCCNCc2ccc([N+](=O)[O-])cc2)cc1	
4.3 µM	5.1 µM	c1ccc2c(CNCCCNCc3cccc4ccccc34)cccc2c1	
56 µM	197 µM	CN(C)c1ccc(CNCCCCNCc2ccc(N(C)C)cc2)cc1	

IC50 (PC-3 [1])	IC50 (MDA-MB-231 [2])	SMILES	further results
0.8 µM	2 µM	c1ccc(-c2ccc(CNCCCNCc3ccc(-c4ccccc4)cc3)cc2)cc1	
2.5 µM	2.1 µM	c1ccc2cc(CNCCCCNCc3ccc4ccccc4c3)ccc2c1	
9 µM	18 µM	O=[N+]([O-])c1cccc(CNCCCCNCc2cccc([N+](=O)[O-])c2)c1	
> 300 µM	> 300 µM	Nc1cccc(CNCCCCNCc2cccc(N)c2)c1	
2.7 µM	3.5 µM	c1ccc2c(CNCCCCNCc3c4ccccc4cc4ccccc34)c3ccccc3cc2c1	
7 µM	5 µM	CC(CCC(C)NCc1cccc2ccccc12)NCc1cccc2ccccc12 (stereo not given)	
10 µM	42 µM	N#Cc1cccc(CNCCCCNCc2cccc(C#N)c2)c1	
0.07 µM	0.06 µM	O=C1c2cccc3cccc(c23)C(=O)N1CCNCCCNCCN1C(=O)c2cccc3cccc(c23)C1=O [ELINAFIDE]	
14 µM	7 µM	c1ccc2c(CNCc3ccc(CNCc4cccc5ccccc45)cc3)cccc2c1	
37 µM	25 µM	c1ccc2c(CCNCCCCNCCc3cccc4ccccc34)cccc2c1	
51 µM	77 µM	c1ccc2c(CNCCCCNCc3c[nH]c4ccccc34)c[nH]c2c1	
1.85 µM	6.6 µM	c1ccc2c(c1)Cc1cc(CNCCCCNCc3ccc4c(c3)Cc3ccccc3-4)ccc1-2	
211 µM	> 300 µM	NCCCCNCc1cccc2ccccc12	
8.4 µM	9.4 µM	c1ccc2c(CNCCCCNCc3ccnc4ccccc34)ccnc2c1	
		c1ccc2c(CNCCCCNCc3cccc4ccccc34)cccc2c1	DC50 (Nucleic Acid [7]): 8.7 µM; IC50 (SK-OV-3): 8.5 µM; IC50 (SK-MEL-5): 4.6 µM; IC50 (MDA-MB-231 [3]): 9.1 µM; IC50 (T47D): 6.5 µM; IC50 (A-375): 5.4 µM; IC50 [5]: 7.2 µM; IC50 (PC-3 [4]): 10 µM; IC50 (MES-SA): 10.1 µM
211 µM	> 300 µM	NCCCCNCc1ccccc1	
58 µM	58 µM	COc1cc(CNCCCCNCc2cc(OC)c(OC)c(OC)c2)cc(OC)c1OC	

From ChEMBL document CHEMBL1135298, “Induction of apoptosis by aryl-substituted diamines: role of aromatic group substituents and distance between nitrogens” (Bioorg Med Chem Lett, 2002)
